The source made the active and inactive calls. No cut-off for these calls is given here.
Test system: Hepatocyte
Assay: Cytotoxicity against rat hepatocytes assessed as reduction in cell viability at 7.5 uM measured up to 24 hrs
Assay type: cell-based
Settings: not given

Row | SMILES | Activity
1 | Cn1cc(NC(=O)c2cc(NC(=O)c3ccc(/C=C/c4ccc(C(F)(F)F)cc4)cc3)cn2C)cc1C(=O)NCCN1CCOCC1 | Non-toxic

Test system: Hepatocyte
Assay: Cytotoxicity against rat hepatocytes assessed as change in cell morphology at 7.5 uM measured up to 24 hrs by phase contrast microscopic analysis
Assay type: cell-based
Settings: not given
How it was run: (§1)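 Primary hepatocyte monolayers exposed to 7.5µM compound over 24 h, with DMSO control. Uptake checked by fluorescence microscopy using red, green and blue filter settings. Morphology assessed by phase contrast with a x20 wet lens, including images at 60 min.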

Row | SMILES | Activity
2 | Cn1cc(NC(=O)c2cc(NC(=O)c3ccc(/C=C/c4ccc(C(F)(F)F)cc4)cc3)cn2C)cc1C(=O)NCCN1CCOCC1 | Non-toxic

Test system: Hepatocyte
Assay: Cellular uptake in rat hepatocytes at 7.5 uM measured after 24 hrs by fluorescence analysis
Assay type: ADME, cell-based
Settings: not given
How it was run: as §1

Row | Drug uptake | SMILES
3 | Not Active | Cn1cc(NC(=O)c2cc(NC(=O)c3ccc(/C=C/c4ccc(C(F)(F)F)cc4)cc3)cn2C)cc1C(=O)NCCN1CCOCC1

Test system: not listed separately
Assay: Drug internalization in nucleus of mouse B16-F0-luc cells at 250 uM measured after 1 hr by DAPI staining based fluorescence microscopic analysis
Assay type: ADME
Settings: not given
How it was run: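 B16-F0-luc mouse melanoma cells exposed to the fluorescent S-MGB probe at two concentrations for 1 hr, with DMSO-only and Hoechst 33342 nuclear-stain controls. Examined live on an inverted fluorescence microscope (x20 objective) under brightfield and UV or DAPI filter sets. Nuclear localisation judged by overlaying fluorescence on brightfield images. Two experiments with separately prepared cells.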

Row | SMILES | Drug uptake
4 | CCOc1ccc(-c2nc3cc(-c4nc5cc(N6CCN(C)CC6)ccc5[nH]4)ccc3[nH]2)cc1.Cl.Cl.Cl | Active

Test system: not listed separately
Assay: Drug internalization in nucleus of mouse B16-F0-luc cells at 3 and 30 ug/ml measured after 1 hr by DAPI staining based fluorescence microscopic analysis
Assay type: ADME
Settings: not given

Row | Drug uptake | SMILES
5 | Dose-dependent effect | CN(C)c1ccc(/C=C/c2ccc(C(=O)Nc3cc(C(=O)Nc4cc(C(=O)NCCN5CCOCC5)n(C)c4)n(C)c3)cn2)cc1

Test system: not listed separately
Assay: Antiproliferative activity against mouse B16-F10-Luc-G5 cells assessed as cell growth inhibition measured after 24 hrs by luciferase gene assay
Assay type: functional, cell-based
Settings: not given
How it was run: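 Luciferase-expressing murine melanoma cells exposed to a concentration series, with gemcitabine as positive control. Growth read by bioluminescence. IC50 is the mean of three experiments, each with three replicates per concentration, reported ± SD.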

Row | SMILES | IC50 [nM]
6 | Cn1cc(NC(=O)c2cc(NC(=O)c3ccc(/C=C/c4ccc(C(F)(F)F)cc4)cc3)cn2C)cc1C(=O)NCCN1CCOCC1 | 160
7 | CC(C)n1cc(NC(=O)c2cc(NC(=O)c3ccc(/C=C/c4ccc(C(F)(F)F)cc4)cc3)cn2C)cc1C(=O)NCCN1CCOCC1 | 2160
8 | COc1ccc(/C=C/c2ccc(C(=O)Nc3cc(C(=O)Nc4cc(C(=O)NCCN5CCOCC5)n(C(C)C)c4)n(C)c3)cn2)cc1 | 810
9 | COc1cccc(/C=C/c2ccc(C(=O)Nc3cc(C(=O)NCCN4CCOCC4)n(C)c3)cc2)c1 | 810
10 | Nc1ccn([C@@H]2O[C@H](CO)[C@@H](O)C2(F)F)c(=O)n1 [GEMCITABINE] | 11000
11 | COc1cccc(/C=C/c2ccc(C(=O)Nc3cc(C(=O)Nc4cc(C(=O)NCCN5CCOCC5)n(C(C)C)c4)n(C)c3)cc2)c1 | 1100

Test system: not listed separately
Assay: (§2) Antiproliferative activity against mouse B16-F10-Luc-G5 cells assessed as cell growth inhibition at 15.36 ug/ml measured after 24 hrs by luciferase gene assay relative to DMSO control
Assay type: functional
Settings: read-out: GI

Row | SMILES | inhibition of growth at 15.36 µg/mL [%]
12 | CC(C)c1nc(N)sc1C(=O)Nc1cc(C(=O)Nc2cc(C(=O)NCCN3CCOCC3)n(C)c2)n(C)c1 | 57
13 | CCC(C)n1cc(NC(=O)c2ccc(/C=C/c3ccc(OC)cc3)nc2)cc1C(=O)Nc1cc(C(=O)NCCN2CCOCC2)n(C)c1 (stereo not drawn) | 84
14 | Cn1cc(NC(=O)c2cc(NC(=O)c3ccc(/C=C/c4ccc(C(F)(F)F)cc4)cc3)cn2C)cc1C(=O)NCCN1CCOCC1 | 77
15 | COc1ccc(/C=C/c2ccc(C(=O)Nc3cc(C(=O)Nc4cc(C(=O)NCCN5CCOCC5)n(C(C)C)c4)n(C)c3)cn2)cc1 | 83
16 | CC(C)n1cc(NC(=O)c2cc(NC(=O)c3cnc(Cl)c(Cl)c3)cn2C)cc1C(=O)Nc1cc(C(=O)NCCCN(C)C)n(C)c1 | 16.1
17 | Cc1sc(NC(=O)c2ccc3c(c2)C(=O)c2ccccc2C3=O)cc1C(=O)Nc1cc(C(=O)Nc2cc(C(=O)NCCCN(C)C)n(C)c2)n(CCC(C)C)c1 | 40
18 | COc1cccc(C(=N)Nc2cc(C(=O)Nc3cc(C(=O)Nc4nc(C(=O)NCCCN(C)C)c(C(C)C)s4)n(C)c3)n(C)c2)c1 | 34
19 | COc1cccc(/C=C/c2ccc(C(=O)Nc3cc(C(=O)NCCN4CCOCC4)n(C)c3)cc2)c1 | 55
20 | COc1ccc(/C=C/c2ccc(C(=O)Nc3cc(C(=O)Nc4cc(C(=O)NCCN5CCOCC5)n(C)c4)n(C)c3)cn2)cc1 | 44
21 | CSc1ccc(/C=C/c2ccc3cc(C(=O)Nc4cc(C(=O)Nc5cc(C(=O)NCCN6CCOCC6)n(C)c5)n(C)c4)ccc3n2)cc1 | 19
22 | CCC(C)n1cc(NC(=O)c2cc(NC(=O)c3ccc(/C=C/c4ccc(OC)cc4)nc3)cn2C)cc1C(=O)NCCN1CCOCC1 (stereo not drawn) | 84
23 | COc1cccc(/C=C/c2ccc(C(=O)Nc3cc(C(=O)N4CCN(C)CC4)n(C)c3)cc2)c1 | 76
24 | COc1cccc(/C=C/c2ccc(C(=O)Nc3cc(C(=O)Nc4cc(C(=O)NCCC(=N)N)n(C)c4)n(C)c3)cc2)c1 | 67
25 | CC(C)c1sc(N)nc1C(=O)Nc1cc(C(=O)NCCN2CCOCC2)n(C)c1 | 2.2
26 | COc1cccc(/C=C/c2ccc(C(=O)Nc3cc(C(=O)Nc4cc(C(=O)NCCN5CCOCC5)n(C(C)C)c4)n(C)c3)cc2)c1 | 88
27 | Cn1cc(NC(=O)c2ccc(/C=C/c3cnc4ccccc4c3)cc2)cc1C(=O)NCCN1CCOCC1 | 72
28 | Cn1cc(NC(=O)c2cc(NC(=O)c3ccc(/C=C/c4ccc5nonc5c4)cc3)cn2C)cc1C(=O)NCCN1CCOCC1 | 30.9
29 | COc1ccc(/C=C/c2ccc(C(=O)Nc3cc(C(=O)N4CCN(C)CC4)n(C)c3)cn2)cc1 | 59
30 | COc1ccc(/C=C/c2ccc(C(=O)Nc3cc(C(=O)Nc4cc(C(=O)NCCN5CCOCC5)n(C)c4)n(C(C)C)c3)cn2)cc1 | 85
31 | Cn1cc(NC(=O)c2cc(NC(=O)c3ccc(/C=C/c4cccc(F)c4)cc3)cn2C)cc1C(=O)NCCN1CCOCC1 | 46
32 | Cn1cc(NC(=O)c2cc(NC(=O)c3ccc(/C=C/c4ccc5nsnc5c4)cc3)cn2C)cc1C(=O)NCCN1CCOCC1 | 37
33 | COc1cccc(C(=N)Nc2ccc(C(=O)Nc3cc(C(=O)Nc4cc(C(=O)NCCN5CCOCC5)n(C)c4)n(C)c3)cc2)c1 | 77
34 | COc1cccc(C(=N)Nc2cc(C(=O)Nc3cc(C(=O)Nc4nc(C(=O)NCCCN(C)C)c(CCC(C)C)s4)n(C)c3)n(C)c2)c1 | 34

Species: Mus musculus
Assay: as §2
Assay type: functional
Settings: not given

Row | SMILES | growth inhibition (GI)
35 | CC(=O)Nc1cc(C(=O)Nc2cc(C(=O)Nc3cc(C(=O)Nc4cc(C(=O)NCCCN(C)C)n(C)c4)n(CCC(C)C)c3)n(C)c2)n(C)c1 | inactive
36 | COc1cccc(C(=O)Nc2nc(C(=O)Nc3cc(C(=O)Nc4cc(C(=O)NCCCN(C)C)n(C)c4)n(C)c3)c(C(C)C)s2)c1 | inactive
37 | Cn1cc(NC(=O)c2cc(NC(=O)c3ccc(/C=C/c4ccc(F)cc4)cc3)cn2C)cc1C(=O)NCCN1CCOCC1 | inactive
38 | Cn1cc(NC(=O)c2cc(NC(=O)c3ccc(/C=C/c4cccc(C(F)(F)F)c4)nc3)cn2C)cc1C(=O)NCCN1CCOCC1 | inactive
39 | CC(C)n1cc(NC(=O)c2cc(NC(=O)c3cnc4ccccc4n3)cn2C)cc1C(=O)Nc1cc(C(=O)NCCCN(C)C)n(C)c1 | inactive
40 | CC(=N)Nc1cc(C(=O)Nc2cc(C(=O)Nc3cc(C(=O)NCCCN(C)C)n(C)c3)n(C)c2)n(C)c1 | inactive
41 | Cn1cc(NC(=O)c2cc(NC(=O)c3cc(NC(=O)c4ccc(Cl)cc4Cl)cn3C)cn2C)cc1C(=O)NCCCN1CCOCC1 | inactive
42 | COc1cccc(/C=C/c2ccc(C(=O)Nc3cc(C(=O)Nc4cc(C(=O)NCCN5CCOCC5)n(C)c4)n(C)c3)cc2)c1 | inactive
43 | CC(=N)Nc1cc(C(=O)Nc2cc(C(=O)Nc3nc(C(=O)NCCCN(C)C)c(CCC(C)C)s3)n(C)c2)n(C)c1 | inactive
44 | COc1cccc(C(=N)Nc2cc(C(=O)Nc3cc(C(=O)Nc4cc(C(=O)NCCCN5CCOCC5)n(C)c4)n(C)c3)n(C)c2)c1 | inactive
45 | CC(=O)Nc1cc(C(=O)Nc2cc(C(=O)Nc3cc(C(=O)NCCCN(C)C)n(C)c3)n(C)c2)c(C)s1 | inactive
46 | CC(C)CCc1sc(NC(=O)c2cc(NC(=O)c3ccc(/C=C/c4cc5ccccc5nc4Cl)cc3)cn2C)nc1C(=O)NCCN1CCOCC1 | inactive
47 | COc1ccc(/C=C(/C(=O)Nc2cc(C(=O)Nc3cc(C(=O)NCCCN(C)C)n(C)c3)n(C)c2)c2ccc(OC)cc2)cc1 | inactive

Test system: not listed separately
Assay: Potency index, ratio of gemcitabine IC50 to compound IC50 for mouse B16-F10-Luc-G5 cells
Assay type: functional
Settings: not given

Row | SMILES | Ratio IC50
48 | Cn1cc(NC(=O)c2cc(NC(=O)c3ccc(/C=C/c4ccc(C(F)(F)F)cc4)cc3)cn2C)cc1C(=O)NCCN1CCOCC1 | 70

Source: ChEMBL document CHEMBL3822427, “An evaluation of Minor Groove Binders as anti-lung cancer therapeutics” (Bioorg Med Chem Lett, 2016)
